ChEMBL document CHEMBL1157464, “1-[(3-Aryloxy-3-aryl)propyl]-1H-imidazoles, new imidazoles with potent activity against Candida albicans and dermatophytes. Synthesis, structure-activity relationship, and molecular modeling studies” (J Med Chem, 2008)
Converted amounts (≈) assume the structure as drawn.

Key:
[1] = test system: Candida parapsilosis; assay: Antifungal activity against Candida parapsilosis ATCC 22019 at 35 degC after 48 hrs by broth microdilution test; format: functional; details: for MFC: read-out: MFC
Outline: (§1)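 Broth microdilution per NCCLS M27-A2. Stocks in 100% DMSO, diluted in RPMI 1640 with 0.165 M MOPS at pH 7.0; final range 0.25–128 µg/mL. Inoculum 1000–5000 cells/mL from SDA subcultures. […] C. parapsilosis ATCC22019 served as QC strain.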

[2] = test system: Candida albicans; assay: Antifungal activity against Candida albicans ATCC 10261 at 35 degC after 48 hrs by broth microdilution test; format: functional; details: for MIC50: read-out: MIC50; outline: as §1
[3] = test system: Candida albicans; assay: Antifungal activity against Candida albicans ATCC 10261 at 35 degC after 48 to 96 hrs by broth microdilution test; format: functional
Outline: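 Minimal fungicidal concentration for Candida. […] MFC is the lowest concentration allowing fewer than two colonies (99% killing).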

[4] = Cytotoxicity against human U937 cells assessed as reduction of cell viability after 24 hrs by MTT assay; format: cell-based, U-937
Outline: (§2)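 U937 and K562 cells, from ATCC, plated at 5 × 10^4/mL in phenol-red-free RPMI-1640 with 20% FBS and penicillin/streptomycin. Compounds added 2 h later at 25–100 µg/mL, then 24 h at 37 °C. MTT at 1 mg/mL for 3 h, formazan dissolved in isopropanol with 0.1 N HCl, absorbance read at 570 nm. CC50 is the concentration reducing viability by 50% versus the drug-free control.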

[5] = Cytotoxicity against human K562 cells after assessed as reduction of cell viability 24 hrs by MTT assay; format: cell-based; outline: as §2
[6] = test system: Candida albicans; assay: Antifungal activity against fluconazole-resistant Candida albicans isolated from oropharyngeal or vaginal disease patient after 48 hrs by broth microdilution test; format: functional
[7] = test system: Candida albicans; assay: Antifungal activity against fluconazole-sensitive Candida albicans Fe40 at 35 degC after 48 hrs by broth microdilution test; format: functional; outline: as §1
[8] = test system: Arthrodermataceae; assay: Antifungal activity against dermatophytes at 28 degC after 7 days by broth microdilution test; format: functional; details: 168 h
Outline: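 Ten clinical isolates (two M. canis, five M. gypseum, three T. mentagrophytes) tested by NCCLS M38-A broth microdilution in MOPS-buffered RPMI 1640, pH 7.0, over 0.25–128 µg/mL. Conidial/hyphal suspension from PDA slants (28 °C, 7 days) adjusted to 65–70% transmittance at OD530, then diluted 1:50.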

[9] = test system: Arthrodermataceae; assay: Antifungal activity against dermatophytes at 28 degC after 5 days by broth microdilution test; details: for MFC: Arthrodermataceae
[10] = test system: Arthrodermataceae; assay: Antifungal activity against dermatophytes at 28 degC after 48 to 96 hrs by broth microdilution test
[11] = Lodderomyces parapsilosis, ATCC 22019, 48 h
[12] = Candida albicans, ATCC 10261, 48 h
[13] = Lodderomyces parapsilosis, ATCC 22019, 48 h, read-out: MIC
[14] = Candida albicans, ATCC 10261, 48 h, read-out: MIC
[15] = Candida albicans, ATCC 10261, 48 h, read-out: MIC90
[16] = Candida albicans, ATCC 10261, read-out: MFC

| SMILES | MFC [1, 11] [µg/mL] | MIC50 [2, 12] [µg/mL] | MFC50 [3] [µg/mL] | MFC90 [3] [µg/mL] | CC50 at 24 h [4] [µM] | CC50 at 24 h [5] [µM] | MIC [6] [µg/mL] | MIC [7] [µg/mL] | MIC [8] [µg/mL] | MIC50 [8] [µg/mL] | MIC90 [8] [µg/mL] | MFC90 [9] [µg/mL] | MFC [9] [µg/mL] | MFC50 [10] [µg/mL] | MIC [1, 13] [µg/mL] | MIC [2, 14] [µg/mL] | MIC90 [2, 15] [µg/mL] | MFC [3, 16] [µg/mL] | other results |
| --- | --- | --- | --- | --- | --- | --- | --- | --- | --- | --- | --- | --- | --- | --- | --- | --- | --- | --- | --- |
| Clc1ccc(OC(CCn2ccnc2)c2ccccc2)c(Cl)c1 (racemic) | 8 (≈ 23 µM) | 8 (≈ 23 µM) | 8 (≈ 23 µM) | 16 (≈ 46.1 µM) | 166 | 121 | 7.2 (≈ 20.7 µM) | 2 (≈ 5.76 µM) | 9.2 (≈ 26.5 µM) | 8 (≈ 23 µM) | 8 (≈ 23 µM) | 32 (≈ 92.2 µM) | 28.8 (≈ 82.9 µM) | 16 (≈ 46.1 µM) | – | – | – | – | MIC [1]: 2 µg/mL (≈ 5.76 µM); MIC [2]: 5.3 µg/mL (≈ 15.3 µM); MIC90 [2]: 8 µg/mL (≈ 23 µM); MFC [3]: 11.4 µg/mL (≈ 32.8 µM) |
| Clc1ccc(OC(CCn2ccnc2)c2ccccc2)cc1 (centres undefined) | 32 (≈ 102 µM) | 2 (≈ 6.39 µM) | 8 (≈ 25.6 µM) | 16 (≈ 51.2 µM) | 200 | 256 | 6.4 (≈ 20.5 µM) | 2 (≈ 6.39 µM) | 18.4 (≈ 58.8 µM) | 16 (≈ 51.2 µM) | 32 (≈ 102 µM) | 32 (≈ 102 µM) | 25.6 (≈ 81.8 µM) | 16 (≈ 51.2 µM) | 4 (≈ 12.8 µM) | 3.3 (≈ 10.5 µM) | 4 (≈ 12.8 µM) | 10.3 (≈ 32.9 µM) | – |
| Clc1ccc(C(CCn2ccnc2)Oc2c(Cl)cccc2Cl)cc1 (centres undefined) | 4 (≈ 10.5 µM) | 2 (≈ 5.24 µM) | 8 (≈ 21 µM) | 16 (≈ 41.9 µM) | 271 | 135 | 6.8 (≈ 17.8 µM) | 2 (≈ 5.24 µM) | – | – | – | – | – | – | 1 (≈ 2.62 µM) | 5 (≈ 13.1 µM) | 8 (≈ 21 µM) | 14.7 (≈ 38.5 µM) | – |
| Clc1ccc(C(CCn2ccnc2)Oc2ccccc2Cl)cc1 (centres undefined) | 32 (≈ 92.2 µM) | 8 (≈ 23 µM) | 32 (≈ 92.2 µM) | 32 (≈ 92.2 µM) | 209 | 205 | 8 (≈ 23 µM) | 8 (≈ 23 µM) | – | – | – | – | – | – | 4 (≈ 11.5 µM) | 7.7 (≈ 22.2 µM) | 8 (≈ 23 µM) | 27 (≈ 77.8 µM) | – |
| Cc1ccc(OC(CCn2ccnc2)c2ccc(F)cc2)cc1 (centres undefined) | 32 (≈ 103 µM) | 4 (≈ 12.9 µM) | 16 (≈ 51.6 µM) | 32 (≈ 103 µM) | 120 | 383 | 9.6 (≈ 30.9 µM) | 4 (≈ 12.9 µM) | 10 (≈ 32.2 µM) | 8 (≈ 25.8 µM) | 16 (≈ 51.6 µM) | 16 (≈ 51.6 µM) | 16 (≈ 51.6 µM) | 16 (≈ 51.6 µM) | 4 (≈ 12.9 µM) | 7 (≈ 22.6 µM) | 8 (≈ 25.8 µM) | 23 (≈ 74.1 µM) | – |
| Cc1ccc(OC(CCn2ccnc2)c2ccc(C)cc2)cc1 (centres undefined) | 8 (≈ 26.1 µM) | 4 (≈ 13.1 µM) | 16 (≈ 52.2 µM) | 32 (≈ 104 µM) | 263 | 191 | 4.8 (≈ 15.7 µM) | 4 (≈ 13.1 µM) | 8 (≈ 26.1 µM) | 8 (≈ 26.1 µM) | 8 (≈ 26.1 µM) | 32 (≈ 104 µM) | 30.4 (≈ 99.2 µM) | 32 (≈ 104 µM) | 2 (≈ 6.53 µM) | 4 (≈ 13.1 µM) | 4 (≈ 13.1 µM) | 20.5 (≈ 66.9 µM) | – |
| Clc1ccc(OC(CCn2ccnc2)c2ccc(Cl)cc2)cc1 (centres undefined) | 8 (≈ 23 µM) | 4 (≈ 11.5 µM) | 16 (≈ 46.1 µM) | 32 (≈ 92.2 µM) | 327 | 265 | 8 (≈ 23 µM) | 4 (≈ 11.5 µM) | – | – | – | – | – | – | 4 (≈ 11.5 µM) | 5.5 (≈ 15.8 µM) | 8 (≈ 23 µM) | 21.5 (≈ 61.9 µM) | – |
| C[C@@H](c1ncncc1F)[C@](O)(Cn1cncn1)c1ccc(F)cc1F [VORICONAZOLE] | 0.125 (≈ 0.358 µM) | 0.25 (≈ 0.716 µM) | >16 | >16 | – | – | 16 (≈ 45.8 µM) | 0.016 (≈ 0.0458 µM) | 0.03 (≈ 0.0859 µM) | 0.016 (≈ 0.0458 µM) | 0.06 (≈ 0.172 µM) | 1 (≈ 2.86 µM) | 0.9 (≈ 2.58 µM) | 1 (≈ 2.86 µM) | 0.015 (≈ 0.0429 µM) | 0.89 (≈ 2.55 µM) | > 1 | 26 (≈ 74.4 µM) | – |
